We go through 18 compounds from publication PMC5343109 (Acta Pharmaceutica Sinica. B, 2016).

“And” between values parts separate entries of the source, which are not always exact repeats. Equal values may be shown once. Marks after values point to notes of the source that are not given here.

One data set relates to gastric mucosal tissue. The data set is described as follows: lipid peroxidation in the gastric mucosa. In kind it is in vivo. The settings on record: rats, mean±SEM.
The test system of data set [1] is gastric mucosa (ulcerogenic potential). The data set is described as follows: ulcerogenic test. In kind it is in vivo. Particulars: rats, oral dose of 30 mg/kg, mean±SEM, n=6.
The subject of another data set is TNF-α. Kind of data set: LPS-induced TNF-α production inhibition in mice. In kind it is in vivo, mice (BALB/c). Particulars: for TNF-α inhibition: LPS-induced TNF-α production in mice, plasma ELISA, mean±SEM, n=6; for ID50: LPS-induced TNF-α release in mice. On the technique in general: An ELISA detects its analyte on a solid surface through an enzyme-linked reagent.

The next data set addresses p38α MAPK (Homo sapiens, UniProt Q16539). Kind of data set: p38α MAPK assay. In kind it is biochemical.
Data set [2] concerns carrageenan-induced rat paw edema. Kind of data set: carrageenan-induced rat paw edema anti-inflammatory activity. In kind it is in vivo, albino rats of Wistar strain. The settings on record: for inhibition in vivo at 10 mg/kg: Rattus norvegicus, po, 4 h, read-out: Inhibition (anti-inflammatory activity), rat, oral dose 10 mg/kg body weight, after 4h; for Increase in paw edema / Activity relative to diclofenac sodium / Inhibition (anti-inflammatory activity): rat; for Increase in paw edema / Inhibition (anti-inflammatory activity): oral dose 10 mg/kg body weight; for Increase in paw edema: mean±SEM, n=6; for Activity relative to diclofenac sodium: oral dose 10 mg/kg, diclofenac sodium = 100; for Inhibition (anti-inflammatory activity): after 4h, 10 mg/kg. The method in brief:
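Wistar rats of either sex, 180–200 g, kept at 25 ± 2 °C, 50 ± 5% relative humidity and a 12 h light/dark cycle, with free food and water until testing. Paw edema after carrageenan was measured by digital plethysmometer. Six animals per group. Groups were compared by Student's t-test, with P < 0.05 taken as significant.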

The nature of data set [3]: DPPH free radical scavenging antioxidant assay. The settings on record: 517 nm, 1 mmol/L concentration. Background: Loss of DPPH colour is used to gauge radical scavenging.

Chain of p38α MAPK (Q16539 whole entry): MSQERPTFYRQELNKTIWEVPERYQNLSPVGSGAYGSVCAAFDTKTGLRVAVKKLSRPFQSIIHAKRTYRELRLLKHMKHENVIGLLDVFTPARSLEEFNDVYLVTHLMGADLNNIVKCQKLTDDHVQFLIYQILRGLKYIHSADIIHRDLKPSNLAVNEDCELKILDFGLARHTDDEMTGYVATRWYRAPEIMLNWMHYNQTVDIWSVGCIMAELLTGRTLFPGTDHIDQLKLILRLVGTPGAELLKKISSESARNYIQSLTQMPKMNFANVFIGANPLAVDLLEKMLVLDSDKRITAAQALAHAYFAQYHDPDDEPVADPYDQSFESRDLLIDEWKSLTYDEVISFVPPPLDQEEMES

In the data set on gastric mucosal tissue (n=6), `NC(=O)Nc1ccc(-c2cc(-c3ccc(OCc4ccccc4)cc3)n(-c3ccc(F)cc3)n2)cc1` [Compound 3e, 1-[4-[5-(4-(benzyloxy)phenyl)-1-(4-fluorophenyl)-1H-pyrazol-3-yl]phenyl]urea] came in with a Lipid peroxidation of 6.08±0.15 nmol MDA/100 mg tissue. The same compound gave a Severity index in data set [1] of 0.83±0.22. This compound also came in with a TNF-α inhibition in the data set with TNF-α of 57.34±3.05%. Besides, half-maximal inhibition against p38α MAPK (IC50) was put at 48 ± 10 nM. Further, in data set [2], the inhibition in vivo at 10 mg/kg was determined as 72.3%, the “Increase in paw edema” value amounted to 0.47 ± 0.16 mL and the “Activity relative to diclofenac sodium” value stood at 88.50.
For the compound `NC(=O)Nc1ccc(-c2cc(-c3ccc(OCc4ccccc4)cc3)n(-c3ccc(Cl)cc3)n2)cc1` [Compound 3c, 1-[4-[5-(4-(Benzyloxy)phenyl)-1-(4-chlorophenyl)-1H-pyrazol-3-yl]phenyl]urea], the Lipid peroxidation in the data set with gastric mucosal tissue (n=6) was 5.12±0.55 ^b nmol MDA/100 mg tissue. In the data set on TNF-α, the TNF-α inhibition was determined as 62.56±0.24%; the ID50 is 9.67 mg/kg and 9.67 ^b mg/kg. Moreover, in data set [2], the inhibition in vivo at 10 mg/kg worked out at 80.9%, the “Inhibition (anti-inflammatory activity)” value is recorded as 80.93 ^b %, the “Increase in paw edema” value was found to be 0.32 ± 0.06 mL and the “Activity relative to diclofenac sodium” value worked out at 99.03. For the same compound, in data set [3], the percentage antioxidant activity came to 75.06%.
`COc1ccc(O)c(C(C)(C)C)c1` [BHA, butylated hydroxy anisole, reference compound] yielded a percentage antioxidant activity in data set [3] of 71.53%.
For `NC(=O)Nc1ccc(-c2cc(-c3ccc(OCc4ccccc4)cc3)n(-c3ccc([N+](=O)[O-])cc3)n2)cc1` [Compound 3h, 1-[4-[5-(4-(Benzyloxy)phenyl)-1-(4-nitrophenyl)-1H-pyrazol-3-yl]phenyl]urea], the Severity index in data set [1] was 0.91±0.20. Also, the TNF-α inhibition with TNF-α is 52.76±2.08%. The IC50 (as a rule, the midpoint of a concentration-inhibition curve) at p38α MAPK is 67 nM. Further, in data set [2], the inhibition in vivo at 10 mg/kg amounted to 68.4%, the “Increase in paw edema” value stood at 0.53 ± 0.12 mL and the “Activity relative to diclofenac sodium” value was 83.67.
`NC(=O)Nc1ccc(-c2cc(-c3ccc(OCc4ccccc4)cc3)n(-c3ccc([N+](=O)[O-])cc3[N+](=O)[O-])n2)cc1` [Compound 3i, 1-[4-[5-(4-(Benzyloxy)phenyl)-1-(2,4-dinitrophenyl)-1H-pyrazol-3-yl]phenyl]urea]: half-maximal inhibition at p38α MAPK (IC50) was put at 112 ± 40 nM.
As to `C[S+]([O-])c1ccc(-c2nc(-c3ccncc3)c(-c3ccc(F)cc3)[nH]2)cc1` (stereo not shown) [SB 203580, reference compound], in the data set on TNF-α, the TNF-α inhibition is on record as 52.11±1.08 ^b %; the ID50 is 28.40 mg/kg and 28.40 ^b mg/kg.
In turn, `Cc1cccc(-n2nc(-c3ccc(NC(N)=O)cc3)cc2-c2ccc(OCc3ccccc3)cc2)c1` [Compound 3k, 1-[4-[5-(4-(Benzyloxy)phenyl)-1-(3-methylphenyl)-1H-pyrazol-3-yl]phenyl]urea] yielded a half-inhibitory concentration (IC50) against p38α MAPK of 210 ± 110 nM.
For the compound `NC(=O)Nc1ccc(-c2cc(-c3ccc(OCc4ccccc4)cc3)n(-c3ccc(Br)cc3)n2)cc1` [Compound 3g, 1-[4-[5-(4-(Benzyloxy)phenyl)-1-(4-bromophenyl)-1H-pyrazol-3-yl]phenyl]urea], the Lipid peroxidation in the data set with gastric mucosal tissue (n=6) is 6.02±0.17 ^a nmol MDA/100 mg tissue. Moreover, in data set [1], the Severity index is 0.75±0.27. This compound displayed a TNF-α inhibition in the data set on TNF-α of 58.13±0.28%. In data set [2], the inhibition in vivo at 10 mg/kg is 74%, the “Inhibition (anti-inflammatory activity)” value is recorded as 74.01 ^b %, the “Increase in paw edema” value is 0.44 ± 0.06 mL and the “Activity relative to diclofenac sodium” value amounted to 90.56.
In turn, `Cc1ccc(-n2nc(-c3ccc(NC(N)=O)cc3)cc2-c2ccc(OCc3ccccc3)cc2)cc1` [Compound 3l, 1-[4-[5-(4-(Benzyloxy)phenyl)-1-(4-methylphenyl)-1H-pyrazol-3-yl]phenyl]urea] had an IC50 against p38α MAPK of 169 ± 70 nM.
Regarding `NC(=O)Nc1ccc(-c2cc(-c3ccc(OCc4ccccc4)cc3)n(-c3cccc(Cl)c3)n2)cc1` [Compound 3b, 1-[4-[5-(4-(Benzyloxy)phenyl)-1-(3-chlorophenyl)-1H-pyrazol-3-yl]phenyl]urea], the Lipid peroxidation with gastric mucosal tissue (n=6) is 5.19±0.48 ^b nmol MDA/100 mg tissue. Also, in the data set with TNF-α, the TNF-α inhibition was 62.45±0.07 ^b %; the ID50 was 11.32 mg/kg and 11.32 ^b mg/kg. In data set [2], the inhibition in vivo at 10 mg/kg was determined as 78.1%, the “Inhibition (anti-inflammatory activity)” value is on record as 78.06 ^b %, the “Increase in paw edema” value came out at 0.37 ± 0.20 mL and the “Activity relative to diclofenac sodium” value is given as 95.52.
As to `COc1ccccc1-n1nc(-c2ccc(NC(N)=O)cc2)cc1-c1ccc(OCc2ccccc2)cc1` [Compound 3n, 1-[4-[5-(4-(Benzyloxy)phenyl)-1-(2-methoxyphenyl)-1H-pyrazol-3-yl]phenyl]urea], the IC50 against p38α MAPK came to 206 ± 370 nM. Further, the percentage antioxidant activity entry in data set [3] is given as “did not exhibit any significant antioxidant activity”.
In the data set with gastric mucosal tissue (n=6), `O=C(O)Cc1ccccc1Nc1c(Cl)cccc1Cl` [Diclofenac sodium, diclofenac sodium, reference compound] yielded a Lipid peroxidation of 6.52±0.42 nmol MDA/100 mg tissue. The compound further gave a Lipid peroxidation in the data set with gastric mucosal tissue (n=6, listed as diclofenac sodium) of 6.52 ± 0.42 nmol MDA/100 mg tissue. Moreover, the Severity index in data set [1] was 1.83±0.27. Also, in data set [2], the inhibition in vivo at 10 mg/kg worked out at 81.6%, the “Increase in paw edema” value is 0.31 ± 0.13 mL and the “Activity relative to diclofenac sodium” value is 100.
The compound `NC(=O)Nc1ccc(-c2cc(-c3ccc(OCc4ccccc4)cc3)n(-c3ccc(F)c(Cl)c3)n2)cc1` [Compound 3f, 1-[4-[5-(4-(Benzyloxy)phenyl)-1-(3-chloro-4-fluorophenyl)-1H-pyrazol-3-yl]phenyl] urea] yielded a 50% inhibitory concentration (IC50) at p38α MAPK of 110 ± 170 nM.
In turn, `COc1ccc(-n2nc(-c3ccc(NC(N)=O)cc3)cc2-c2ccc(OCc3ccccc3)cc2)cc1` [Compound 3o, 1-[4-[5-(4-(Benzyloxy)phenyl)-1-(4-methoxyphenyl)-1H-pyrazol-3-yl]phenyl]urea] had an IC50 on p38α MAPK of 170 nM. Moreover, the percentage antioxidant activity result in data set [3] was “did not exhibit any significant antioxidant activity”.
On p38α MAPK, `Cc1cccc(C)c1-n1nc(-c2ccc(NC(N)=O)cc2)cc1-c1ccc(OCc2ccccc2)cc1` [Compound 3m, 1-[4-[5-(4-(Benzyloxy)phenyl)-1-(2,6-dimethylphenyl)-1H-pyrazol-3-yl]phenyl]urea] showed an IC50 of 270 nM.
Take `NC(=O)Nc1ccc(-c2cc(-c3ccc(OCc4ccccc4)cc3)n(-c3ccc(Cl)c(Cl)c3)n2)cc1` [Compound 3d, 1-[4-[5-(4-(Benzyloxy)phenyl)-1-(3,4-dichlorophenyl)-1H-pyrazol-3-yl]phenyl]urea]: the Severity index in data set [1] is on record as 1.08±0.37 ^b. In addition, the TNF-α inhibition with TNF-α turned out to be 52.60±2.16%. At p38α MAPK, half-maximal inhibition (IC50) was put at 79 nM. In addition, in data set [2], the inhibition in vivo at 10 mg/kg is 62.2%, the “Increase in paw edema” value is 0.64 ± 0.05 mL and the “Activity relative to diclofenac sodium” value came to 76.17.
`Cc1ccccc1-n1nc(-c2ccc(NC(N)=O)cc2)cc1-c1ccc(OCc2ccccc2)cc1` [Compound 3j, 1-[4-[5-(4-(Benzyloxy)phenyl)-1-(2-methylphenyl)-1H-pyrazol-3-yl]phenyl]urea] registered an IC50 against p38α MAPK of 123 nM. Also, the percentage antioxidant activity result in data set [3] is given as “did not exhibit any significant antioxidant activity”.
With `NC(=O)Nc1ccc(-c2cc(-c3ccc(OCc4ccccc4)cc3)n(-c3ccccc3Cl)n2)cc1` [Compound 3a, 1-[4-[5-(4-(Benzyloxy)phenyl)-1-(2-chlorophenyl)-1H-pyrazol-3-yl]phenyl]urea], in the data set on gastric mucosal tissue (n=6), the Lipid peroxidation was 5.47±0.44 ^b nmol MDA/100 mg tissue. The Severity index in data set [1] is on record as 0.67±0.25 ^b. Moreover, in the data set with TNF-α, the TNF-α inhibition is 60.87±2.65 ^b % and the ID50 came out at 19.98 mg/kg. The compound further gave an IC50 at p38α MAPK of 39 ± 40 nM. For the same compound, in data set [2], the inhibition in vivo at 10 mg/kg was 76.2%, the “Inhibition (anti-inflammatory activity)” value is 76.19 ^b %, the “Increase in paw edema” value was 0.40 ± 0.08 mL and the “Activity relative to diclofenac sodium” value worked out at 93.23.
